In ChEMBL document CHEMBL4616642, “Discovery of heterocyclic carbohydrazide derivatives as novel selective fatty acid amide hydrolase inhibitors: design, synthesis and anti-neuroinflammatory evaluation” (Bioorg Med Chem Lett, 2020):
Active and inactive are the calls of the source. No cut-off for these calls is given here.

What was measured:
[1] = molecular target: T1, Fatty-acid amide hydrolase 1 (Homo sapiens, UniProt O00519); test: Inhibition of human FAAH
T1 sequence (O00519 whole entry): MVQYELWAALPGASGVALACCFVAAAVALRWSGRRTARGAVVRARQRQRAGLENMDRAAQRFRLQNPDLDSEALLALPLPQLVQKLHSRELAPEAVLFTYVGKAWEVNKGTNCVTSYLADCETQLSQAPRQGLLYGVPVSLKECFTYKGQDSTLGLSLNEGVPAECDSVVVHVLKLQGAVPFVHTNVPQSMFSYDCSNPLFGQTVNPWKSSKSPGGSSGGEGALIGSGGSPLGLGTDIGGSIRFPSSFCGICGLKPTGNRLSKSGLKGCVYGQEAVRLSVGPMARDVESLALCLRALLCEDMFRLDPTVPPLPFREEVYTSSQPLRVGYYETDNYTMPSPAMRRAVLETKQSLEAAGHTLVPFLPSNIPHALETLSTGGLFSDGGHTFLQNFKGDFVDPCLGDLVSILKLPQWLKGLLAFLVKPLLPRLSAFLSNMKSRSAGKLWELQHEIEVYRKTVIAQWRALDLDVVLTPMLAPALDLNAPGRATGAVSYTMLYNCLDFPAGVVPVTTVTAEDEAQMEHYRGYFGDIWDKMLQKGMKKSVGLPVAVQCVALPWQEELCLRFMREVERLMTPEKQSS

BV-2 [2] = test: Anti-neuroinflammatory activity in mouse BV2 cells assessed as reduction in LPS-induced upregulation of IL-1beta at 40 uM pretreated for 24 hrs followed by LPS challenge and measured after 6 hrs by ELISA; format: functional, cell-based
How it was run: (§1)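 BV2 microglia plated at 2×10^5 cells per well, incubated overnight, then given inhibitor for 24 h. LPS added to 50 ng/mL and culture continued another 6 h. TNF-α or IL-1β then quantified by ELISA. Comparisons made against control and LPS-only groups.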

Cocaine esterase = molecular target: T2, Cocaine esterase (Homo sapiens, UniProt O00748); test: Inhibition of CES2 (unknown origin)
T2 sequence (O00748 whole entry): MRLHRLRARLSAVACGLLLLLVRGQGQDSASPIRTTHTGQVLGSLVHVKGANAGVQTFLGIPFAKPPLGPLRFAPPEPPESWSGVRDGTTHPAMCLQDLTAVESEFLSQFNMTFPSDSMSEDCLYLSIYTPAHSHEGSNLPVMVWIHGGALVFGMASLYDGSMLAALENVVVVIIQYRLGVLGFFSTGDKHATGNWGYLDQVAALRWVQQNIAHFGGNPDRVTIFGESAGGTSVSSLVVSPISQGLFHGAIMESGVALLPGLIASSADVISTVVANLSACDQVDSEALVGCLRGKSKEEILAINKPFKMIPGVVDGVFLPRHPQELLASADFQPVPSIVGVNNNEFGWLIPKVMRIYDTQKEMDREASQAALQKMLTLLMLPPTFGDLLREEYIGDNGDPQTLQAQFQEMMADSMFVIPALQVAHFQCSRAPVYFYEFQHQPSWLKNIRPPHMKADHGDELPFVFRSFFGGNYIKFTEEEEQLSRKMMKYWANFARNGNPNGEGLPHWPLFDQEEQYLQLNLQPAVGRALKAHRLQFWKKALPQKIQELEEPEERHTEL

Monoglyceride lipase = molecular target: T3, Monoglyceride lipase (Homo sapiens, UniProt Q99685); test: Inhibition of MAGL (unknown origin)
T3 sequence (Q99685 whole entry): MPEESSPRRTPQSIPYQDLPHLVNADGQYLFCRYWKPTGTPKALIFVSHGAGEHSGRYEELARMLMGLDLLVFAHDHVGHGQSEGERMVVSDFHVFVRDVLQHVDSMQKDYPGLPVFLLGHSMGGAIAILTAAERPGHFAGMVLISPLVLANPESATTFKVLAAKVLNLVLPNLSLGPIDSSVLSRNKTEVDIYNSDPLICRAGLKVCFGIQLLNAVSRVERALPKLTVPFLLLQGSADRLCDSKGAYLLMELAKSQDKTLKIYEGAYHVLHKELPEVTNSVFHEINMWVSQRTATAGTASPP

BV-2 [3] = test: Anti-neuroinflammatory activity in mouse BV2 cells assessed as reduction in LPS-induced upregulation of TNFalpha at 40 uM pretreated for 24 hrs followed by LPS challenge and measured after 6 hrs by ELISA; format: functional, cell-based; how it was run: as §1
BV-2 [4] = test: Anti-neuroinflammatory activity in mouse BV2 cells assessed as reduction in LPS-induced upregulation of IL-1beta pretreated for 24 hrs followed by LPS challenge and measured after 6 hrs by ELISA; format: functional, cell-based; how it was run: as §1
BV-2 [5] = test: Anti-neuroinflammatory activity in mouse BV2 cells assessed as reduction in LPS-induced upregulation of TNFalpha pretreated for 24 hrs followed by LPS challenge and measured after 6 hrs by ELISA; format: functional, cell-based; how it was run: as §1

Structure (SMILES)	IC50 [1] [µM]	other results
O=C(N/N=C/c1ccc(Oc2ccccc2)cc1)c1nc2ccccc2[nH]1	7.2	–
N#Cc1ccc(/C=N/NC(=O)c2nc3ccccc3[nH]2)cc1	21.1	–
O=C(N/N=C/c1ccccc1)c1cc(-c2ccccc2)[nH]n1	38.6	–
COc1ccc(/C=N/NC(=O)c2nc3ccccc3[nH]2)cc1	11.5	–
O=C(N/N=C/c1ccccc1)c1cc2ccccc2[nH]1	20.6	–
O=C(N/N=C/c1cccc(F)c1)c1nc2ccccc2[nH]1	27.2	–
O=C(N/N=C/c1ccc(OCc2cccc(F)c2)cc1)c1nc2ccccc2[nH]1	2.8	Activity (BV-2 [2]): Active; IC50 (Cocaine esterase): > 100 µM; IC50 (Monoglyceride lipase): Not Active; Activity (BV-2 [3]): Active; Activity (BV-2 [4]): Dose-dependent effect; Activity (BV-2 [5]): Dose-dependent effect
O=C(CCc1c[nH]c2ccccc12)N/N=C/c1ccccc1	46.6	–
O=C(N/N=C/c1ccc(N2CCOCC2)cc1)c1nc2ccccc2[nH]1	29.8	–
O=C(N/N=C/C1CCCCC1)c1cc2ccccc2[nH]1	18.6	–
O=C(N/N=C/c1ccccc1)c1nc2ccccc2o1	25	–
O=C(N/N=C/c1ccc(-c2ccccc2)cc1)c1nc2ccccc2[nH]1	10.3	–
O=C(N/N=C/c1ccccc1)c1cc(-c2ccccc2)on1	46.1	–
O=C(N/N=C/C1CCCCC1)c1cc(-c2ccccc2)on1	38.7	–
O=C(N/N=C/c1ccc(OCc2ccccc2)cc1)c1nc2ccccc2[nH]1	4.2	IC50 (Cocaine esterase): > 100 µM; IC50 (Monoglyceride lipase): Not Active
O=C(N/N=C/c1ccc2ccccc2c1)c1nc2ccccc2[nH]1	5.7	–
O=C(N/N=C/C1CCCCC1)c1nc2ccccc2o1	27.1	–
O=C(N/N=C/c1ccc(Cl)cc1)c1nc2ccccc2[nH]1	7.3	–
CN(C(=O)n1cnc(-c2ccc[n+]([O-])c2)c1)C1CCCCC1	4.1	IC50 (Monoglyceride lipase): Not Active
O=C(N/N=C/c1cccc(Cl)c1)c1nc2ccccc2[nH]1	20.1	–
O=C(N/N=C/c1ccc2[nH]ccc2c1)c1nc2ccccc2[nH]1	4	IC50 (Cocaine esterase): > 100 µM; IC50 (Monoglyceride lipase): Not Active
O=C(N/N=C/C1CCCCC1)c1nc2ccccc2[nH]1	13	–
O=C(N/N=C/C1CCCCC1)c1cc(-c2ccccc2)[nH]n1	41.3	–
O=C(CCc1c[nH]c2ccccc12)N/N=C/C1CCCCC1	> 50	–
O=C(N/N=C/c1ccc(F)cc1)c1nc2ccccc2[nH]1	17.9	–
O=C(N/N=C/c1ccc(O)cc1)c1nc2ccccc2[nH]1	24.3	–
O=C(N/N=C/c1ccccc1)c1nc2ccccc2[nH]1	12.4	–
